Test results: ChEMBL document CHEMBL1649465, “In vitro activity of ceftaroline alone and in combination against clinical isolates of resistant gram-negative pathogens, including beta-lactamase-producing Enterobacteriaceae and Pseudomonas aeruginosa” (2009)
Values after ≈ are worked out from the molar mass of the structure shown. Active and inactive are the calls of the source. The calls are words filed in the database; no cut-off is given here.

Experiments:
Klebsiella pneumoniae [1] = experiment: Bactericidal activity against Klebsiella pneumoniae isolate 5427 at 1/4 times MIC after 24 hrs by time kill analysis; format: functional, organism-based
In short: (§1)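 Duplicate time-kill assays in 2-ml cultures of Mg/Ca-supplemented Mueller-Hinton broth. […] Samples taken at 0, 1, 2, 4, 8 and 24 h, serially diluted in cold 0.9% NaCl and spiral-plated for colony counts. Detection limit 2 log10 CFU/ml. Reported as decrease in log10 CFU/ml (mean ± SD).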

Escherichia coli [2] = experiment: Antimicrobial activity against ESBL-producing Escherichia coli by broth microdilution method; format: functional
Pseudomonas aeruginosa [3] = experiment: Antimicrobial activity against Pseudomonas aeruginosa isolate 796 by broth microdilution method; format: functional
Escherichia coli [4] = experiment: Antimicrobial activity against Escherichia coli isolate 5401 by broth microdilution method; format: functional
Pseudomonas aeruginosa [5] = experiment: Bactericidal activity against Pseudomonas aeruginosa isolate 1037 at 1/4 times MIC after 24 hrs by time kill analysis; format: functional, organism-based
In short: (§2)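 Duplicate 24-h time-kill of the drug combination, each agent at one-fourth its MIC. […] Counts were taken by spiral plating after dilution in cold saline.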

Pseudomonas aeruginosa [6] = experiment: Bactericidal activity against Pseudomonas aeruginosa isolate 796 at 1/4 times MIC after 24 hrs by time kill analysis; format: functional, organism-based; in short: as §2
Escherichia coli [7] = experiment: Bactericidal activity against Escherichia coli isolate 5411 at 1/4 times MIC after 24 hrs by time kill analysis; format: functional, organism-based; in short: as §1
Klebsiella pneumoniae [8] = experiment: Antimicrobial activity against Klebsiella pneumoniae isolate 5427 by broth microdilution method; format: functional
Pseudomonas aeruginosa [9] = experiment: Bactericidal activity against Pseudomonas aeruginosa isolate 956 at 1/4 times MIC after 24 hrs by time kill analysis; format: functional, organism-based; in short: as §2
Pseudomonas aeruginosa [10] = experiment: Bactericidal activity against Pseudomonas aeruginosa isolate 1019 at 1/4 times MIC after 24 hrs by time kill analysis; format: functional, organism-based; in short: as §2
Klebsiella pneumoniae [11] = experiment: Bactericidal activity against Klebsiella pneumoniae isolate 5436 at 1/4 times MIC after 24 hrs by time kill analysis; format: functional, organism-based; in short: as §2
Escherichia coli [12] = experiment: Bactericidal activity against Escherichia coli isolate 5401 at 1/4 times MIC after 24 hrs by time kill analysis; format: functional, organism-based; in short: as §1
Escherichia coli [13] = experiment: Antimicrobial activity against Escherichia coli isolate 5411 by broth microdilution method; format: functional
Pseudomonas aeruginosa [14] = experiment: Antimicrobial activity against Pseudomonas aeruginosa isolate 1037 by broth microdilution method; format: functional
Enterobacter cloacae [15] = experiment: Antimicrobial activity against Enterobacter cloacae isolate 4073 by broth microdilution method; format: functional
Pseudomonas aeruginosa [16] = experiment: Antimicrobial activity against Pseudomonas aeruginosa isolate 1019 by broth microdilution method; format: functional
Enterobacter cloacae [17] = experiment: Antimicrobial activity against Enterobacter cloacae isolate 5420 by broth microdilution method; format: functional
Pseudomonas aeruginosa [18] = experiment: Antimicrobial activity against Pseudomonas aeruginosa isolate 956 by broth microdilution method; format: functional
Klebsiella pneumoniae [19] = experiment: Antimicrobial activity against ESBL-producing Klebsiella pneumoniae by broth microdilution method; format: functional
Klebsiella pneumoniae [20] = experiment: Antimicrobial activity against Klebsiella pneumoniae isolate 5436 by broth microdilution method; format: functional
Pseudomonas aeruginosa [21] = experiment: Antimicrobial activity against Pseudomonas aeruginosa by broth microdilution method; format: functional
Enterobacter cloacae [22] = experiment: Antimicrobial activity against […] Enterobacter cloacae by broth microdilution method; format: functional

| SMILES | inhibition (Klebsiella pneumoniae [1]) | MBC (Escherichia coli [2]) | MIC (Pseudomonas aeruginosa [3]) | MBC (Escherichia coli [4]) | MIC (Escherichia coli [4]) | inhibition (Pseudomonas aeruginosa [5]) | inhibition (Pseudomonas aeruginosa [6]) | inhibition (Escherichia coli [7]) | MBC (Klebsiella pneumoniae [8]) | MIC (Klebsiella pneumoniae [8]) | inhibition (Pseudomonas aeruginosa [9]) | inhibition (Pseudomonas aeruginosa [10]) | inhibition (Klebsiella pneumoniae [11]) | inhibition (Escherichia coli [12]) | MBC (Escherichia coli [13]) | MIC (Escherichia coli [13]) | MIC (Pseudomonas aeruginosa [18]) | MBC (Klebsiella pneumoniae [19]) | MIC (Klebsiella pneumoniae [19]) | MIC (Klebsiella pneumoniae [20]) | also measured |
| --- | --- | --- | --- | --- | --- | --- | --- | --- | --- | --- | --- | --- | --- | --- | --- | --- | --- | --- | --- | --- | --- |
| CO/N=C(\C(=O)N[C@@H]1C(=O)N2C(C(=O)[O-])=C(C[N+]3(C)CCCC3)CS[C@H]12)c1csc(N)n1 | inactive | 0.25 µg/mL (≈ 0.52 µM) | 8 µg/mL (≈ 16.6 µM) | 4 µg/mL (≈ 8.32 µM) | 4 µg/mL (≈ 8.32 µM) | inactive | inactive | inactive | 1 µg/mL (≈ 2.08 µM) | 0.5 µg/mL (≈ 1.04 µM) | inactive | inactive | inactive | inactive | – | – | – | – | – | – | – |
| NCC[C@H](O)C(=O)N[C@@H]1C[C@H](N)[C@@H](O[C@H]2O[C@H](CN)[C@@H](O)[C@H](O)[C@H]2O)[C@H](O)[C@H]1O[C@H]1O[C@H](CO)[C@@H](O)[C@H](N)[C@H]1O [AMIKACIN] | inactive | 4 µg/mL (≈ 6.83 µM) | 16 µg/mL (≈ 27.3 µM) | 4 µg/mL (≈ 6.83 µM) | 2 µg/mL (≈ 3.42 µM) | inactive | inactive | inactive | 2 µg/mL (≈ 3.42 µM) | 2 µg/mL (≈ 3.42 µM) | inactive | inactive | inactive | inactive | 16 µg/mL (≈ 27.3 µM) | 8 µg/mL (≈ 13.7 µM) | 4 µg/mL (≈ 6.83 µM) | 1 µg/mL (≈ 1.71 µM) | 1 µg/mL (≈ 1.71 µM) | 1 µg/mL (≈ 1.71 µM) | MBC (Pseudomonas aeruginosa [14]): 4 µg/mL (≈ 6.83 µM); MIC (Pseudomonas aeruginosa [14]): 2 µg/mL (≈ 3.42 µM); MIC (Escherichia coli [2]): 1 µg/mL (≈ 1.71 µM); MBC (Pseudomonas aeruginosa [3]): 32 µg/mL (≈ 54.6 µM); MBC (Enterobacter cloacae [15]): 8 µg/mL (≈ 13.7 µM); MIC (Enterobacter cloacae [15]): 1 µg/mL (≈ 1.71 µM); MBC (Pseudomonas aeruginosa [16]): 4 µg/mL (≈ 6.83 µM); MIC (Pseudomonas aeruginosa [16]): 4 µg/mL (≈ 6.83 µM); MBC (Enterobacter cloacae [17]): 2 µg/mL (≈ 3.42 µM); MIC (Enterobacter cloacae [17]): 1 µg/mL (≈ 1.71 µM); MBC (Pseudomonas aeruginosa [18]): 64 µg/mL (≈ 109 µM); MBC (Klebsiella pneumoniae [20]): 2 µg/mL (≈ 3.42 µM); MBC (Pseudomonas aeruginosa [21]): 2 µg/mL (≈ 3.42 µM); MIC (Pseudomonas aeruginosa [21]): 2 µg/mL (≈ 3.42 µM); MBC (Enterobacter cloacae [22]): 1 µg/mL (≈ 1.71 µM); MIC (Enterobacter cloacae [22]): 0.5 µg/mL (≈ 0.854 µM) |
| C[C@H]1[C@H](NC(=O)/C(=N\OC(C)(C)C(=O)O)c2csc(N)n2)C(=O)N1S(=O)(=O)O [AZTREONAM] | inactive | > 0.125 µg/mL | – | 0.25 µg/mL (≈ 0.574 µM) | 0.25 µg/mL (≈ 0.574 µM) | inactive | inactive | inactive | 1 µg/mL (≈ 2.3 µM) | 0.5 µg/mL (≈ 1.15 µM) | inactive | inactive | inactive | inactive | 32 µg/mL (≈ 73.5 µM) | 8 µg/mL (≈ 18.4 µM) | 8 µg/mL (≈ 18.4 µM) | > 0.5 µg/mL | > 0.25 µg/mL | 64 µg/mL (≈ 147 µM) | MIC (Escherichia coli [2]): > 0.125 µg/mL |
| C[C@H]1COc2c(N3CCN(C)CC3)c(F)cc3c(=O)c(C(=O)O)cn1c23.C[C@H]1COc2c(N3CCN(C)CC3)c(F)cc3c(=O)c(C(=O)O)cn1c23.O [LEVOFLOXACIN] | inactive | 0.06 µg/mL | – | 32 µg/mL | 32 µg/mL | inactive | inactive | inactive | 2 µg/mL | 0.25 µg/mL | inactive | inactive | inactive | inactive | 16 µg/mL | 8 µg/mL | 0.5 µg/mL | > 0.25 µg/mL | > 0.25 µg/mL | 4 µg/mL | MBC (Pseudomonas aeruginosa [14]): 0.5 µg/mL; MIC (Pseudomonas aeruginosa [14]): 0.25 µg/mL; MBC (Pseudomonas aeruginosa [3]): 2 µg/mL; MBC (Enterobacter cloacae [15]): 0.06 µg/mL; MIC (Enterobacter cloacae [15]): 0.06 µg/mL; MBC (Pseudomonas aeruginosa [16]): 1 µg/mL; MIC (Pseudomonas aeruginosa [16]): 0.5 µg/mL; MBC (Enterobacter cloacae [17]): 0.06 µg/mL; MIC (Enterobacter cloacae [17]): 0.06 µg/mL; MBC (Pseudomonas aeruginosa [18]): 1 µg/mL; MBC (Klebsiella pneumoniae [20]): 4 µg/mL; MBC (Pseudomonas aeruginosa [21]): 0.5 µg/mL; MIC (Pseudomonas aeruginosa [21]): 0.25 µg/mL; MBC (Enterobacter cloacae [22]): 0.03 µg/mL; MIC (Enterobacter cloacae [22]): 0.03 µg/mL |
| C[C@@H](O)[C@H]1C(=O)N2C(C(=O)O)=C(S[C@@H]3CN[C@H](C(=O)N(C)C)C3)[C@H](C)[C@H]12 [MEROPENEM] | inactive | 0.06 µg/mL (≈ 0.156 µM) | 1 µg/mL (≈ 2.61 µM) | 0.06 µg/mL (≈ 0.156 µM) | 0.06 µg/mL (≈ 0.156 µM) | inactive | inactive | inactive | 16 µg/mL (≈ 41.7 µM) | 4 µg/mL (≈ 10.4 µM) | inactive | inactive | inactive | inactive | 0.06 µg/mL (≈ 0.156 µM) | 0.06 µg/mL (≈ 0.156 µM) | 0.25 µg/mL (≈ 0.652 µM) | 0.06 µg/mL (≈ 0.156 µM) | 0.03 µg/mL (≈ 0.0782 µM) | 0.06 µg/mL (≈ 0.156 µM) | MBC (Pseudomonas aeruginosa [14]): 1 µg/mL (≈ 2.61 µM); MIC (Pseudomonas aeruginosa [14]): 0.5 µg/mL (≈ 1.3 µM); MIC (Escherichia coli [2]): 0.03 µg/mL (≈ 0.0782 µM); MBC (Pseudomonas aeruginosa [3]): 2 µg/mL (≈ 5.22 µM); MBC (Enterobacter cloacae [15]): 0.5 µg/mL (≈ 1.3 µM); MIC (Enterobacter cloacae [15]): 0.25 µg/mL (≈ 0.652 µM); MBC (Pseudomonas aeruginosa [16]): 2 µg/mL (≈ 5.22 µM); MIC (Pseudomonas aeruginosa [16]): 1 µg/mL (≈ 2.61 µM); MBC (Enterobacter cloacae [17]): 0.125 µg/mL (≈ 0.326 µM); MIC (Enterobacter cloacae [17]): 0.125 µg/mL (≈ 0.326 µM); MBC (Pseudomonas aeruginosa [18]): 2 µg/mL (≈ 5.22 µM); MBC (Klebsiella pneumoniae [20]): 0.06 µg/mL (≈ 0.156 µM); MBC (Pseudomonas aeruginosa [21]): 0.125 µg/mL (≈ 0.326 µM); MIC (Pseudomonas aeruginosa [21]): 0.125 µg/mL (≈ 0.326 µM); MBC (Enterobacter cloacae [22]): 0.03 µg/mL (≈ 0.0782 µM); MIC (Enterobacter cloacae [22]): 0.03 µg/mL (≈ 0.0782 µM) |
| CN(C)c1cc(NC(=O)CNC(C)(C)C)c(O)c2c1C[C@H]1C[C@H]3[C@H](N(C)C)C(O)=C(C(N)=O)C(=O)[C@@]3(O)C(O)=C1C2=O [TIGECYCLINE] | inactive | 0.06 µg/mL (≈ 0.102 µM) | 32 µg/mL (≈ 54.6 µM) | 1 µg/mL (≈ 1.71 µM) | 0.5 µg/mL (≈ 0.854 µM) | inactive | inactive | inactive | 2 µg/mL (≈ 3.41 µM) | 0.5 µg/mL (≈ 0.854 µM) | inactive | inactive | inactive | inactive | 0.5 µg/mL (≈ 0.854 µM) | 0.125 µg/mL (≈ 0.213 µM) | 16 µg/mL (≈ 27.3 µM) | 0.5 µg/mL (≈ 0.854 µM) | 0.125 µg/mL (≈ 0.213 µM) | 0.125 µg/mL (≈ 0.213 µM) | MBC (Pseudomonas aeruginosa [14]): 32 µg/mL (≈ 54.6 µM); MIC (Pseudomonas aeruginosa [14]): 8 µg/mL (≈ 13.7 µM); MIC (Escherichia coli [2]): 0.06 µg/mL (≈ 0.102 µM); MBC (Pseudomonas aeruginosa [3]): 32 µg/mL (≈ 54.6 µM); MBC (Enterobacter cloacae [15]): 2 µg/mL (≈ 3.41 µM); MIC (Enterobacter cloacae [15]): 0.5 µg/mL (≈ 0.854 µM); MBC (Pseudomonas aeruginosa [16]): 8 µg/mL (≈ 13.7 µM); MIC (Pseudomonas aeruginosa [16]): 2 µg/mL (≈ 3.41 µM); MBC (Enterobacter cloacae [17]): 2 µg/mL (≈ 3.41 µM); MIC (Enterobacter cloacae [17]): 0.5 µg/mL (≈ 0.854 µM); MBC (Pseudomonas aeruginosa [18]): 128 µg/mL (≈ 219 µM); MBC (Klebsiella pneumoniae [20]): 1 µg/mL (≈ 1.71 µM); MBC (Pseudomonas aeruginosa [21]): 8 µg/mL (≈ 13.7 µM); MIC (Pseudomonas aeruginosa [21]): 2 µg/mL (≈ 3.41 µM); MBC (Enterobacter cloacae [22]): 0.5 µg/mL (≈ 0.854 µM); MIC (Enterobacter cloacae [22]): 0.25 µg/mL (≈ 0.427 µM) |
